Reference: ChEMBL document CHEMBL1139212, “Indole alkaloids from three species of the Ervatamia genus: E. officinalis, E. divaricata, and E. divaricata Gouyahua” (J Nat Prod, 2007)

Tests used:
A549 = experiment: Cytotoxicity against human A549 cells by SRB method; type: functional, cell-based
In short: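 In vitro growth inhibition of A-549 human lung carcinoma cells, read by sulforhodamine B staining; pseudolaric acid B served as positive control.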

P388 = experiment: Cytotoxicity against murine P388 cells by MTT method; type: functional, cell-based; conditions: Mus musculus
In short: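 In vitro growth inhibition of P-388 murine leukemia cells, read by MTT reduction; pseudolaric acid B served as positive control.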

Row | Structure (SMILES) | IC50 (A549) | IC50 (P388)
1 | CC[C@H]1C[C@H]2CN3CCc4c([nH]c5cc([C@@H]6C[C@H]7C(C(=O)OC)[C@@H](Cc8c6[nH]c6ccccc86)N(C)C[C@H]7CC)c(OC)cc45)[C@](C(=O)OC)(C2)[C@H]13 (stereo partly specified) [ERVADIVARICATINE B] | 430 nM | 360 nM
2 | CC[C@H]1C[C@@H]2C[C@H]3c4[nH]c5cc([C@@H]6C[C@H]7C(C(=O)OC)[C@@H](Cc8c6[nH]c6ccccc86)N(C)C[C@H]7CC)c(OC)cc5c4CCN(C2)[C@@H]13 (stereo partly specified) | 1100 nM | 840 nM
3 | COC(=O)C1=CC[C@@]23CC[C@@H]([C@@](C)(/C=C/C=C(\C)C(=O)O)OC2=O)[C@@]3(OC(C)=O)CC1 [PSEUDOLARIC ACID B] | – | 3700 nM
4 | CC[C@H]1C[C@@H]2C[C@H]3c4[nH]c5cc([C@@H]6C[C@H]7C(C(=O)OC)[C@@H](Cc8c6[nH]c6ccccc86)N(C)C[C@H]7CC)ccc5c4CCN(C2)[C@@H]13 (stereo partly specified) | 260 nM | 430 nM
5 | CC[C@@]12C=CCN3CC[C@]4(C(=C(C(=O)OC)C1)Nc1cc5c(cc14)[C@H]1[C@@H](O5)[C@H](O)[C@]4(CC)CC(C(=O)OC)=C5Nc6c(cc(O)c(OC)c6OC)[C@@]56CCN1[C@H]46)[C@H]32 [CONOPHYLLIDINE] | 44 nM | 25 nM
6 | C/C=C1/CN(C)[C@@H]2Cc3c([nH]c4ccccc34)[C@H](c3cc4[nH]c5c(c4cc3OC)CCN3C[C@@H]4C[C@H](CC)[C@H]3[C@H]5C4)C[C@H]1C2C(=O)OC (stereo partly specified) | 520 nM | 110 nM
